Experimental data: ChEMBL document CHEMBL2040794, “Synthesis and structure-activity analysis of new phosphonium salts with potent activity against African trypanosomes” (J Med Chem, 2012)

Columns and labels:
[1] = system: Trypanosoma brucei brucei; assay: Antitrypanosomal activity against diminazene-, pentamidine-, and melaminophenyl arsenical-resistant HAPT1-deficient Trypanosoma brucei brucei B48 after 3 days by alamar blue assay; type: functional, organism-based
How it was run: (§1)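 Bloodstream-form T. b. brucei (wild-type s427; TbAT1-KO, made from s427 by TbAT1 deletion; B48, selected from TbAT1-KO in vitro on pentamidine, lacking functional HAPT1). Cells were exposed to compound for 48 h, then resazurin (Alamar blue) was added for a further 24 h. A single fluorescence reading gave EC50.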

[2] = system: Trypanosoma brucei rhodesiense; assay: Antitrypanosomal activity against Trypanosoma brucei rhodesiense STIB900 infected in rat L6 cells after 72 hrs by alamar blue assay; type: functional, organism-based; settings: Trypanosoma brucei, STIB900, 72 h
[3] = system: Trypanosoma brucei brucei; assay: Antitrypanosomal activity against wild type Trypanosoma brucei brucei Lister 427 after 3 days by alamar blue assay; type: functional, organism-based; how it was run: as §1
[4] = system: Trypanosoma brucei brucei; assay: Antitrypanosomal activity against diminazene aceturate-resistant TbAT1 gene-deficient Trypanosoma brucei brucei AT1-KO after 3 days by alamar blue assay; type: functional, organism-based; how it was run: as §1
[5] = system: Trypanosoma brucei brucei; assay: Resistance factor, ratio of EC50 for diminazene-, pentamidine-, and melaminophenyl arsenical-resistant HAPT1-deficient Trypanosoma brucei brucei B48 to EC50 for wild type Trypanosoma brucei brucei Lister 427; type: functional
How it was run: (§2)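 Resistance factor is the EC50 in the resistant line (TbAT1-KO or B48) divided by the EC50 in wild-type s427. […] Resistant and wild-type EC50s were compared by Student t-test.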

[6] = Selectivity index, ratio of EC50 for human HEK cells to EC50 for wild type Trypanosoma brucei brucei Lister 427; type: toxicity, cell-based, HEK293; settings: for selectivity ratio: HEK cells, read-out: Ratio EC50
How it was run: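 Ratio of EC₅₀ in HEK cells to EC₅₀ in wild-type T. b. brucei s427, both from resazurin assays.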

[7] = Cytotoxicity against human HEK cells after 3 days by alamar blue assay; type: cell-based, HEK293
How it was run: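 Human embryonic kidney cells tested by resazurin (Alamar blue) assay: 48 h with compound, then 24 h more after dye addition, single reading; EC₅₀ derived.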

[8] = system: Trypanosoma brucei brucei; assay: Resistance factor, ratio of EC50 for diminazene aceturate-resistant TbAT1 gene-deficient Trypanosoma brucei brucei AT1-KO to EC50 for wild type Trypanosoma brucei brucei Lister 427; type: functional; how it was run: as §2
[9] = Selectivity index, ratio of EC50 for rat L6 cells to EC50 for Trypanosoma brucei rhodesiense STIB900; type: toxicity, cell-based; settings: for selectivity ratio: L6 cells, read-out: Ratio EC50
How it was run: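 Ratio of EC₅₀ in L6 cells to EC₅₀ against T. b. rhodesiense STIB900, both from Alamar blue assays.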

[10] = system: L6; assay: Cytotoxicity against rat L6 cells after 72 hrs by alamar blue assay; type: cell-based
[11] = Trypanosoma brucei, Lister 427, 72 h
[12] = Trypanosoma brucei, AT1-KO, 72 h

O=C(c1ccc(C[P+](c2ccccc2)(c2ccccc2)c2ccccn2)cc1)c1ccc(C[P+](c2ccccc2)(c2ccccc2)c2ccccn2)cc1.[Br-].[Br-]
EC50 ([1]; Trypanosoma brucei, B48, 72 h): 1330 nM
EC50 [2]: 607 nM
EC50 [3, 11]: 700 nM
EC50 [4, 12]: 1430 nM
Ratio EC50 [5]: 1.9
selectivity ratio [6]: > 400
EC50 ([7]; Homo sapiens, HEK293, 72 h): > 300000 nM
Ratio EC50 [8]: 2
selectivity ratio [9]: 24
EC50 ([10]; Rattus norvegicus, L6, 72 h): 14600 nM

Cc1ccc([P+](Cc2ccc(C(=O)c3ccccc3)cc2)(c2ccc(C)cc2)c2ccc(C)cc2)cc1.[Br-]
EC50 ([1]; Trypanosoma brucei, B48, 72 h): 11 nM
EC50 [2]: 81 nM
EC50 [3, 11]: 64 nM
EC50 [4, 12]: 12 nM
Ratio EC50 [5]: 0.2
selectivity ratio [6]: 505
EC50 ([7]; Homo sapiens, HEK293, 72 h): 32500 nM
Ratio EC50 [8]: 0.2
selectivity ratio [9]: 16.7
EC50 ([10]; Rattus norvegicus, L6, 72 h): 1350 nM

Cc1ccc([P+](Cc2ccc(CCCc3ccc(C[P+](c4ccc(C)cc4)(c4ccc(C)cc4)c4ccc(C)cc4)cc3)cc2)(c2ccc(C)cc2)c2ccc(C)cc2)cc1.[Br-].[Br-]
EC50 ([1]; Trypanosoma brucei, B48, 72 h): 53 nM
EC50 [2]: 81 nM
EC50 [3]: 29 nM
EC50 [4, 12]: 49 nM
Ratio EC50 [5]: 1.8
Ratio EC50 ([6]; hek293): 897
EC50 ([7]; hek293): 25800 nM
Ratio EC50 [8]: 1.7
selectivity ratio [9]: 22
EC50 ([10]; Rattus norvegicus, L6, 72 h): 1800 nM

COc1ccccc1[P+](Cc1ccc(Cc2ccc(C[P+](c3ccccc3OC)(c3ccccc3OC)c3ccccc3OC)cc2)cc1)(c1ccccc1OC)c1ccccc1OC.[Br-].[Br-]
EC50 ([1]; Trypanosoma brucei, B48, 72 h): 66 nM
EC50 [2]: 209 nM
EC50 [3, 11]: 80 nM
EC50 [4, 12]: 74 nM
Ratio EC50 [5]: 0.8
selectivity ratio [6]: 2560
EC50 ([7]; Homo sapiens, HEK293, 72 h): 204000 nM
Ratio EC50 [8]: 0.9
selectivity ratio [9]: 5
EC50 ([10]; Rattus norvegicus, L6, 72 h): 1080 nM

Cc1cccc([P+](Cc2ccc(Oc3ccccc3)cc2)(c2cccc(C)c2)c2cccc(C)c2)c1.[Br-]
EC50 ([1]; Trypanosoma brucei, B48, 72 h): 17 nM
EC50 [2]: 14 nM
EC50 [3, 11]: 28 nM
EC50 [4, 12]: 21 nM
Ratio EC50 [5]: 0.6
selectivity ratio [6]: 876
EC50 ([7]; Homo sapiens, HEK293, 72 h): 24500 nM
Ratio EC50 [8]: 0.8
selectivity ratio [9]: 62
EC50 ([10]; Rattus norvegicus, L6, 72 h): 870 nM

Cc1ccc([P+](Cc2ccc(C(=O)c3ccc(C[P+](c4ccccc4)(c4ccccc4)c4ccc(C)cc4)cc3)cc2)(c2ccccc2)c2ccccc2)cc1.[Br-].[Br-]
EC50 ([1]; Trypanosoma brucei, B48, 72 h): 183 nM
EC50 [2]: 260 nM
EC50 [3, 11]: 180 nM
EC50 [4, 12]: 182 nM
Ratio EC50 [5]: 1
selectivity ratio [6]: 1450
EC50 ([7]; Homo sapiens, HEK293, 72 h): 261000 nM
Ratio EC50 [8]: 1
selectivity ratio [9]: 62
EC50 ([10]; Rattus norvegicus, L6, 72 h): 16300 nM

CCC[P+](Cc1ccc(Oc2ccc(C[P+](CCC)(c3ccccc3)c3ccccc3)cc2)cc1)(c1ccccc1)c1ccccc1.[Br-].[Br-]
EC50 ([1]; Trypanosoma brucei, B48, 72 h): 300 nM
EC50 [2]: 567 nM
EC50 [3, 11]: 250 nM
EC50 [4, 12]: 280 nM
Ratio EC50 [5]: 1.2
selectivity ratio [6]: 914
EC50 ([7]; Homo sapiens, HEK293, 72 h): 233000 nM
Ratio EC50 [8]: 1.1
selectivity ratio [9]: 5
EC50 ([10]; Rattus norvegicus, L6, 72 h): 2900 nM

[Br-].[Br-].c1ccc2c([P+](Cc3ccc(Cc4ccc(C[P+](c5cccc6ccccc56)(c5cccc6ccccc56)c5cccc6ccccc56)cc4)cc3)(c3cccc4ccccc34)c3cccc4ccccc34)cccc2c1
EC50 ([1]; Trypanosoma brucei, B48, 72 h): 140 nM
EC50 [2]: 299 nM
EC50 [3, 11]: 140 nM
EC50 [4, 12]: 170 nM
Ratio EC50 [5]: 1
selectivity ratio [6]: 1210
EC50 ([7]; Homo sapiens, HEK293, 72 h): 163000 nM
Ratio EC50 [8]: 1.3
selectivity ratio [9]: 12
EC50 ([10]; Rattus norvegicus, L6, 72 h): 3430 nM

C[P+](C)(Cc1ccc(CCCc2ccc(C[P+](C)(C)c3ccccc3)cc2)cc1)c1ccccc1.[Br-].[Br-]
EC50 ([1]; Trypanosoma brucei, B48, 72 h): 1090 nM
EC50 [2]: 1220 nM
EC50 [3, 11]: 1270 nM
EC50 [4, 12]: 1370 nM
Ratio EC50 [5]: 0.9
selectivity ratio [6]: > 230
EC50 ([7]; Homo sapiens, HEK293, 72 h): > 300000 nM
Ratio EC50 [8]: 1.1
selectivity ratio [9]: 49
EC50 ([10]; Rattus norvegicus, L6, 72 h): 59500 nM

Cc1cccc([P+](Cc2ccc(Cc3ccc(C[P+](c4cccc(C)c4)(c4cccc(C)c4)c4cccc(C)c4)cc3)cc2)(c2cccc(C)c2)c2cccc(C)c2)c1.[Br-].[Br-]
EC50 ([1]; Trypanosoma brucei, B48, 72 h): 130 nM
EC50 [2]: 231 nM
EC50 [3, 11]: 140 nM
EC50 [4, 12]: 140 nM
Ratio EC50 [5]: 0.9
selectivity ratio [6]: 524
EC50 ([7]; Homo sapiens, HEK293, 72 h): 72600 nM
Ratio EC50 [8]: 1
selectivity ratio [9]: 4
EC50 ([10]; Rattus norvegicus, L6, 72 h): 939 nM

Cc1ccc([P+](Cc2ccc(CCc3ccc(C[P+](c4ccc(C)cc4)(c4ccc(C)cc4)c4ccc(C)cc4)cc3)cc2)(c2ccc(C)cc2)c2ccc(C)cc2)cc1.[Br-].[Br-]
EC50 [1]: 150 nM
EC50 [2]: 84 nM
EC50 [3]: 150 nM
EC50 [4]: 150 nM
Ratio EC50 [5]: 1
selectivity ratio [6]: 213
EC50 ([7]; Homo sapiens, HEK293, 72 h): 32400 nM
Ratio EC50 [8]: 1
Ratio EC50 ([9]; l6): 7.8
EC50 ([10]; l6): 656 nM

COc1ccccc1[P+](Cc1ccc(C(=O)c2ccc(C[P+](c3ccccc3OC)(c3ccccc3OC)c3ccccc3OC)cc2)cc1)(c1ccccc1OC)c1ccccc1OC.[Br-].[Br-]
EC50 ([1]; Trypanosoma brucei, B48, 72 h): 80 nM
EC50 [2]: 200 nM
EC50 [3, 11]: 110 nM
EC50 [4, 12]: 160 nM
Ratio EC50 [5]: 0.7
selectivity ratio [6]: 1180
EC50 ([7]; Homo sapiens, HEK293, 72 h): 131000 nM
Ratio EC50 [8]: 1.5
selectivity ratio [9]: 45
EC50 ([10]; Rattus norvegicus, L6, 72 h): 9000 nM

CC[P+](Cc1ccc(C(=O)c2ccc(C[P+](CC)(c3ccccc3)c3ccccc3)cc2)cc1)(c1ccccc1)c1ccccc1.[Br-].[Br-]
EC50 ([1]; Trypanosoma brucei, B48, 72 h): 1760 nM
EC50 [2]: 554 nM
EC50 [3, 11]: 970 nM
EC50 [4, 12]: 2100 nM
Ratio EC50 [5]: 1.8
selectivity ratio [6]: > 300
EC50 ([7]; Homo sapiens, HEK293, 72 h): > 300000 nM
Ratio EC50 [8]: 2.2
selectivity ratio [9]: > 204
EC50 ([10]; Rattus norvegicus, L6, 72 h): > 113000 nM

COc1ccccc1[P+](Cc1ccc(C(=O)c2ccccc2)cc1)(c1ccccc1OC)c1ccccc1OC.[Br-]
EC50 ([1]; Trypanosoma brucei, B48, 72 h): 150 nM
EC50 [2]: 376 nM
EC50 [3, 11]: 210 nM
EC50 [4, 12]: 220 nM
Ratio EC50 [5]: 0.7
selectivity ratio [6]: 306
EC50 ([7]; Homo sapiens, HEK293, 72 h): 63200 nM
Ratio EC50 [8]: 1.1
selectivity ratio [9]: 10
EC50 ([10]; Rattus norvegicus, L6, 72 h): 3970 nM

Cc1ccc([P+](Cc2ccc(S(=O)(=O)c3ccc(C[P+](c4ccc(C)cc4)(c4ccc(C)cc4)c4ccc(C)cc4)cc3)cc2)(c2ccc(C)cc2)c2ccc(C)cc2)cc1.[Br-].[Br-]
EC50 ([1]; Trypanosoma brucei, B48, 72 h): 270 nM
EC50 [2]: 173 nM
EC50 [3, 11]: 230 nM
EC50 [4, 12]: 253 nM
Ratio EC50 [5]: 1.2
selectivity ratio [6]: > 1300
EC50 ([7]; Homo sapiens, HEK293, 72 h): > 300000 nM
Ratio EC50 [8]: 1.1
selectivity ratio [9]: 127
EC50 ([10]; Rattus norvegicus, L6, 72 h): 22000 nM

O=C(c1ccc(C[P+](c2ccc(F)cc2)(c2ccc(F)cc2)c2ccc(F)cc2)cc1)c1ccc(C[P+](c2ccc(F)cc2)(c2ccc(F)cc2)c2ccc(F)cc2)cc1.[Br-].[Br-]
EC50 ([1]; Trypanosoma brucei, B48, 72 h): 1240 nM
EC50 [2]: 450 nM
EC50 [3, 11]: 850 nM
EC50 [4, 12]: 2100 nM
Ratio EC50 [5]: 1.5
selectivity ratio [6]: > 350
EC50 ([7]; Homo sapiens, HEK293, 72 h): > 300000 nM
Ratio EC50 [8]: 2.5
selectivity ratio [9]: 172
EC50 ([10]; Rattus norvegicus, L6, 72 h): 77400 nM

Cc1ccc(C[P+](c2ccccc2)(c2ccccc2)c2ccccc2)cc1.[Cl-]
EC50 ([1]; Trypanosoma brucei, B48, 72 h): 23 nM
EC50 [2]: 216 nM
EC50 [3, 11]: 23 nM
EC50 [4, 12]: 24 nM
Ratio EC50 [5]: 1
selectivity ratio [6]: > 12500
EC50 ([7]; Homo sapiens, HEK293, 72 h): > 300000 nM
Ratio EC50 [8]: 1
selectivity ratio [9]: 48
EC50 ([10]; Rattus norvegicus, L6, 72 h): 10400 nM
